Assays:
[1] = test system: MDA-MB-231 tumor cells in SCID mice; experiment: Lung metastatic animal model of TNBC; type: in vivo, mouse; details: post-treatment, 5 mg/kg i.p. every three days (21 doses), day 71
Summary of the method: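 Seventy female SCID mice, 5 weeks old, randomised into 7 groups. MDA-MB-231 cells (1 × 10^6) injected i.v. on day 0. One group received 10 mg/kg every two days for three doses before cell injection. Tumor and sham controls received 5% DMSO. Mice killed on day 71; lung colonies counted, body weight and organ index recorded; one-way ANOVA.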

[2] = test system: MDA-MB-231 cells; experiment: Boyden chamber migration assay; type: cell-based, human; details: 24 h, vs vehicle; for reduction of cell migration, low concentration: DET 2.5 μM, DETD-35 1.25 μM, PTX 2.5 μM
Summary of the method: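 Boyden inserts, 6.5 mm diameter, no coating. 5 × 10^4 MDA-MB-231 cells per insert in DMEM with 0.1% FBS. The lower well held 10% FBS chemoattractant with 0.5% DMSO vehicle or test compounds at two concentrations. Incubation 24 h, 37 °C, 5% CO2. Non-migrated cells removed by swab; migrated cells fixed, DAPI-stained (1 μg/mL) and counted in three fields at 20× by fluorescence microscopy. Three independent experiments, mean ± SEM, one-way ANOVA.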

[3] = test system: lung tissues of MDA-MB-231 xenograft SCID mice; experiment: Immunohistochemistry of lung tissues; type: in vivo, mouse; details: lung tissue
Summary of the method: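 Lungs from the metastasis model were fixed in 10% buffered formalin, paraffin-embedded and cut at 4 μm. Sections stained with H&E and immunostained with rabbit antibodies to VEGF, Ki-67, COX-2 and caspase 3. Staining levels quantified by image analysis and compared with sham and tumor control groups.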

[4] = test system: MDA-MB-231 cells; experiment: Boyden chamber; type: cell-based, human; details: 24 h, Matrigel
Summary of the method: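 Filters (8 μm) pre-coated with Matrigel (30 μg per filter) and held 2 h at 37 °C. MDA-MB-231 cells were seeded in the upper chamber at 5 × 10^4 per insert in DMEM with 0.1% FBS. The lower well held 10% FBS chemoattractant plus 0.5% DMSO vehicle or test compounds, two concentrations each. Incubation 24 h, 37 °C, 5% CO2. Cells on the upper surface were scraped off; invaded cells fixed, DAPI-stained (1 μg/mL) and counted in three 20× fields. Three independent experiments, mean ± SEM, one-way ANOVA.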

[5] = test system: MDA-MB-231 cells; experiment: Cell cycle analysis by flow cytometry; type: cell-based, human; details: for apoptotic sub-G1 DNA content / G0/G1 phase DNA content: 48 h at IC50 (DET 14 μM, DETD-35 3.8 μM, PTX 60 μM); for apoptotic sub-G1 DNA content: vehicle 1.3%; for G0/G1 phase DNA content: vehicle 51.5%; for cell-cycle arrest: treatment at IC50, time course
Summary of the method: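 MDA-MB-231 cells, 5 × 10^4 per well in 6-well plates, held 24 h in DMEM with 0.5% FBS. Medium then switched to 10% FBS with test compounds for 48 h, or for indicated times. Adherent and floating cells pooled, PBS-washed and fixed in ice-cold 70% ethanol overnight at 4 °C. Stained with 20 μg/mL RNase, Triton X-100 and 20 μg/mL propidium iodide for 30 min, dark, room temperature. Phase fractions (sub-G1, G0/G1, S, G2/M) taken from flow cytometric DNA histograms; three independent experiments.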

[6] = test system: MDA-MB-231 cells; experiment: Western blot analysis of protein markers; type: cell-based, human; details: for PARP (full-length and cleaved) expression: 48-h treatment
Summary of the method: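 Total cellular protein from treated MDA-MB-231 cells, quantified by Bradford assay. Resolved on 4%–20% gradient SDS-PAGE and immunoblotted for PARP (full-length and cleaved), PN-1, Slug, vimentin, VEGF, E-cadherin, Snail, ZO-1 and ZEB-1, with actin as loading control. HRP secondary antibodies and enhanced chemiluminescence on film. Bands quantified by densitometry and normalised to actin.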

[7] = test system: MDA-MB-231 cells; experiment: Compound-drug combination assay; type: cell-based, human; details: MTT, 24 h
Summary of the method: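 MDA-MB-231 cells seeded at 1.5 × 10^3–5 × 10^3 per well in 96-well plates. Treated 24 h with each agent alone to derive IC40 by MTT. Then treated with the test compound (0–4 μM) combined with paclitaxel (0–100 nM) and read by MTT. Interaction assessed by classic isobologram and the Chou-Talalay method. Combination index plotted against fraction affected: CI <1 synergy, =1 additive, >1 antagonism.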

[8] = test system: brain cancer cell line U-87MG; experiment: MTT cell viability assay, U-87MG cells; type: cell-based; details: read-out: 50% inhibitory concentration (IC50), U-87MG, 24 h
Summary of the method: (§1)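 Normal or cancer cells seeded at 2 × 10^3–1 × 10^4 per well in 96-well plates and allowed to settle overnight. Exposed to test compounds for 24 h, with paclitaxel run in parallel as reference. Growth read by MTT, OD570. Viability (%) = treated OD570 / vehicle OD570 × 100, with 0.5% DMSO vehicle set as 100%. IC50 derived from viability data.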

[9] = test system: TS/A (ER+, HER2−) murine mammary cancer cell line; experiment: MTT cell viability assay, TS/A cells; type: cell-based; details: read-out: 50% inhibitory concentration (IC50), TS/A (mouse), Table 3, 24 h, breast
Summary of the method: as §1

[10] = test system: lung cancer cell line PC6; experiment: MTT cell viability assay, PC6 cells; type: cell-based; details: read-out: 50% inhibitory concentration (IC50), PC6, 24 h
Summary of the method: as §1

[11] = test system: colon cancer cell line HCT-116; experiment: MTT cell viability assay, HCT-116 cells; type: cell-based; details: read-out: 50% inhibitory concentration (IC50), HCT-116, 24 h
Summary of the method: as §1

[12] = test system: lymphoma line U937; experiment: MTT cell viability assay, U937 cells; type: cell-based; details: read-out: 50% inhibitory concentration (IC50), U937, 24 h
Summary of the method: as §1

[13] = test system: MDA-MB-231 (ER−, PR−, HER2−) cells; experiment: MTT cell viability assay, MDA-MB-231 cells; type: cell-based, human; details: read-out: 50% inhibitory concentration (IC50), MDA-MB-231, Table 3, 24 h, breast
Summary of the method: as §1

[14] = test system: PC3 cells (prostate); experiment: MTT cell viability assay, PC3 cells; type: cell-based; details: read-out: 50% inhibitory concentration (IC50), PC3, 24 h
Summary of the method: as §1

[15] = test system: stomach cancer cell line KATO III; experiment: MTT cell viability assay, KATO III cells; type: cell-based; details: read-out: 50% inhibitory concentration (IC50), KATO III, 24 h
Summary of the method: as §1

[16] = test system: neuroepithelioma line SK-N-MC; experiment: MTT cell viability assay, SK-N-MC cells; type: cell-based; details: read-out: 50% inhibitory concentration (IC50), SK-N-MC, 24 h
Summary of the method: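 Cells (2 × 10^3–1 × 10^4 per well) seeded overnight in 96-well plates, then exposed to test compound for 24 h. Growth read by MTT colorimetric assay at OD570. Viability expressed as treated OD570 over vehicle (0.5% DMSO) OD570 × 100, with vehicle set to 100% viable. IC50 taken as the concentration giving 50% inhibition of viability.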

[17] = test system: kidney cancer cell line A498; experiment: MTT cell viability assay, A498 cells; type: cell-based; details: read-out: 50% inhibitory concentration (IC50), A498, 24 h
Summary of the method: as §1

[18] = test system: B16–F10 cells (skin); experiment: MTT cell viability assay, B16–F10 cells; type: cell-based; details: read-out: 50% inhibitory concentration (IC50), B16–F10 (mouse), 24 h
Summary of the method: as §1

[19] = test system: uterus cancer cell line NES-SA; experiment: MTT cell viability assay, NES-SA cells; type: cell-based; details: read-out: 50% inhibitory concentration (IC50), NES-SA, 24 h
Summary of the method: as §1

[20] = DET 4 μM, DETD-35 2.5 μM, PTX 4 μM

CC(=O)O[C@H]1C(=O)[C@@]2(C)[C@H]([C@H](OC(=O)c3ccccc3)[C@]3(O)C[C@H](OC(=O)[C@H](O)[C@@H](NC(=O)c4ccccc4)c4ccccc4)C(C)=C1C3(C)C)[C@]1(OC(C)=O)CO[C@@H]1C[C@@H]2O [PTX, paclitaxel] was tested, and the “reduction of lung tumor foci” value [1] was 62%, the “reduction of cell migration, low concentration” value [2] was 87% and the “reduction of cell migration, high concentration” value [2, 20] was 88%. The “expression of apoptotic marker caspase 3” value [3] was “increased expression”, the “inhibition of cell invasion, low concentration” value ([4]; DET 2.5 μM, DETD-35 1.25 μM, PTX 2.5 μM) was 85% and the “inhibition of cell invasion, high concentration” value [4, 20] was 90%. For the same compound, the “apoptotic sub-G1 DNA content” value [5] was 66.8%, the “G0/G1 phase DNA content” value [5] was 11.2% and the cell-cycle arrest [5] was “typical time-dependent G2/M arrest”. The “expressions of VEGF and protease nexin-1 (PN-1)” value [6] was “downregulated”, the vimentin expression [6] was “time-dependently downregulated” and the “PARP (full-length and cleaved) expression” value [6] was “reduced the expression of full-length PARP”. For the same compound, the “IC40 on MDA-MB-231 cells” value [7] was 23.8 nM.

C=C(C)C(=O)O[C@H]1CC2=C[C@@H](C/C(C)=C/[C@H]3OC(=O)C(=C)[C@H]13)OC2=O [compound 1, deoxyelephantopin, reference compound] was tested, and the IC50 [8] was 1000 nM, the IC50 [9] was 2600 nM and the “reduction of cell migration, low concentration” value [2] was 16%. For the same compound, the IC50 [10] was 400 nM, the IC50 [11] was 280 nM and the “apoptotic sub-G1 DNA content” value [5] was 19.3%. For the same compound, the “G0/G1 phase DNA content” value [5] was 36.2%, the cell-cycle arrest [5] was “did not show any cell-cycle arrest at specific stages” and the “expressions of VEGF and protease nexin-1 (PN-1)” value [6] was “downregulated”. The vimentin expression [6] was “did not regulate”, the “PARP (full-length and cleaved) expression” value [6] was “induced significant cleavage in PARP” and the ZEB-1 expression level ([6]; at 48 h) was 49%. It also gave an IC50 [12] of 480 nM, an IC50 [13] of 14 µM and an IC50 [14] of 12.8 µM. The IC50 [15] was 1470 nM, the IC50 [16] was 510 nM and the IC50 [17] was 2820 nM. It also gave an IC50 [18] of 6 µM and an IC50 [19] of 900 nM.

Cinnamate [compound 28] gave an IC50 [8] of 350 nM, an IC50 [9] of 1800 nM and an IC50 [10] of 170 nM. The IC50 [11] was 110 nM, the IC50 [12] was 180 nM and the IC50 [13] was 4 µM. It also gave an IC50 [14] of 4.5 µM, an IC50 [15] of 420 nM and an IC50 [16] of 320 nM. The IC50 [17] was 1110 nM, the IC50 [18] was 3.9 µM and the IC50 [19] was 420 nM.
